From PubChem
This is a sample that favours compounds with a hit; in the whole collection about 1.5% have one here.
NR2E3 ag-1 = human photoreceptor-specific nuclear receptor agonism. CHO-S Gal4-NCOR/VP16-NR2E3 two-hybrid, luciferase. hit rate 0.35% among 360,000. inhibition of corepressor binding, % at 3.98 µM;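 active = inhibition above the mean of all tested compounds plus 3 SD, cut at about 70% in these data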;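 also: 0% = DMSO with NR2E3 transfected cells and 100% = cells lacking NR2E3 construct; higher means lower luciferase signal from less NR2E3 corepressor binding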
Target sequence (Q9Y5X4 whole entry, looked up, the tested form may be a part): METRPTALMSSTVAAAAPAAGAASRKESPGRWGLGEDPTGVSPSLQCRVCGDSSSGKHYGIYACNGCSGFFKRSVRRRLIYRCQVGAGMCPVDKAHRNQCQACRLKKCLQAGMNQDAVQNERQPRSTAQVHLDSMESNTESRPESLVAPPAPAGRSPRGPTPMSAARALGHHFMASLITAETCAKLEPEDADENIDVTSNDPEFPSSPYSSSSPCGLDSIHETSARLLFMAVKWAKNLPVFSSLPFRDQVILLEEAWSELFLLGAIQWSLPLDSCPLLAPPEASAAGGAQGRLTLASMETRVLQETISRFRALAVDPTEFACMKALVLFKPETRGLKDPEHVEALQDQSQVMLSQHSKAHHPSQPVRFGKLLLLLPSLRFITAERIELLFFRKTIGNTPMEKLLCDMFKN
NR2E3 ag-2 = NR2E3 (human) agonism; inhibition of corepressor binding, % at 4.78 µM; GST-NR2E3/biotin-RetCOR TR-FRET, 1536-well; Q9Y5X4; hit rate 0.12% among 320,000;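 active = percent inhibition above the cutoff of mean plus 3 SD of all tested compounds, set per screening campaign, cut at about 20% in these data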;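 also: 0% = DMSO wells and 100% = biotin wells as full block of FRET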
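Material: NR2E3–RetCOR corepressor complex | Quantity: 1.35 nM GST-tagged NR2E3 final | Schedule: 5 h at 4 °C | Replication: Singlicate compound wells | Reagent: RetCOR corepressor, biotinylated, 7 nM | Controls: Biotin wells as high control, 0.6% DMSO wells as low control | Signal: TR-FRET, Eu(K)-anti-GST donor, streptavidin-D2 acceptor, ex 340, em 617/671 nm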
PG9 Ab binder = PG9 antibody binding by small molecule; inhibition, % at 6.7 µM; AID 624416; TR-FRET gp120-PG9 antibody binding; hit rate 0.43% among 360,000; in the data active = inhibition above about 8.5%
NR1D1 modulator = modulators of human Rev-erb alpha DNA binding. P20393. Rev-erbα–FITC-DNA binding, fluorescence polarization, 90 min. activity, % at 10 µM. hit rate 0.79% among 370,000;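 active = activity above about 14%, limit read from the data; passing the limit was not always enough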;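 also: 0% = DMSO wells with 35 nM protein and 100% = DMSO wells with 750 nM protein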
NR1D1 mod conf = confirmation of modulators of human Rev-erb alpha DNA binding; shares compounds with NR1D1 modulator; Rev-erb alpha FITC-DNA binding, fluorescence polarization, 90 min; activation, % at 25 µM; hit rate 61% among 3,000; AID 1259319;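 active = activation at or above a set limit, or at least 3 SD above the negative control mean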;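 also: 0% = 35 nM protein with DMSO and 100% = 750 nM protein high control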
RORg counter = RORgamma DNA-binding activity, dose-response counter-screen. hit rate 8% among 910. shares compounds with NR1D1 modulator. purified RORgamma protein-FITC-DNA binding, fluorescence polarization. IC50, µM;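 active = Compounds whose fitted half-maximal concentration for disrupting protein-DNA binding is below 10 micromolar; the record names Rev-erb in its text, so the target is in doubt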
* marks the source's active call; other numbers are inactive results; i = inactive; . = no result given.

SMILES	NR2E3 ag-1	NR2E3 ag-2	PG9 Ab binder	NR1D1 modulator	NR1D1 mod conf	others
COc1ccc(CCNC(=O)Nc2ccc3c(c2)[C@@]2(CC(=O)N(CC(C)C)C2c2ccccc2)C(=O)N3C)cc1OC (stereo not given in full)	.	.	.	1.8	.
C=CCN1C(=O)[C@@H](CC(=O)NCC23CC4CC(CC(C4)C2)C3)[C@]2(C(=O)OCC)CCCCC/C=C/12	.	.	.	10.2	.
COc1ccc(-c2oc(=O)c3cc(OC)c(OC)cc3c2C#C[C@]2(O)CC[C@H]3[C@@H]4CCc5cc(OC)ccc5[C@H]4CC[C@@]32C)cc1	-8.0	.	-0.5	29.6*	3.2
COC(=O)c1ccc(-c2ccc3c(c2)[C@]2(CCC[C@@H](O)[C@@H]2NC(=O)CCc2ccccc2)C(=O)N3Cc2ccccc2)cc1	.	.	.	0.4	.
COc1cc2c3nnc(-c4ccccc4)c-3cn(Cc3ccc(F)cc3)c2cc1OC	9.2	-0.3	0.1	23.0*	0.1
COC(=O)c1ccc2nc(NC(=O)C3CCCCC3)sc2c1	-105.3	3.9	-3.3	16.9*	19.3*
Cc1ccc(-c2nnc(SCC(=O)Nc3ccc(S(=O)(=O)N4CCCCCC4)cc3)o2)cc1	-9.4	-1.7	1.8	-0.3	.
CCn1cc(C(=O)NCCc2ccccc2C)c(=O)c2ccc(C)nc21	-24.1	.	-1.6	43.6*	51.9*	RORg counter=3.77*
CCOC(=O)CSc1nc(-c2ccc3c(c2)OCO3)ccc1C#N	-59.2	-0.2	1.6	19.6*	17.4*
CCOCCCNc1nc2c(-c3ccccc3)nnn2c2ccccc12	-15.6	2.0	-0.8	26.5*	6.7
Cc1cc(Br)cn2c(Cc3cccc(F)c3)c(-c3ccc(Cl)cc3)nc12	0.9	.	3.9	14.7	.
C[C@@H]1/C=C/CC(=O)N[C@H](c2ccc3ccccc3c2)[C@H](C)/C=C/CC(=O)N[C@@H]1c1ccc2ccccc2c1	.	.	.	10.4	.
COc1ccc(CCN2CCC(Nc3nc4ccccc4n3Cc3ccc(F)cc3)CC2)cc1	-8.8	0.3	0.9	-7.0	.
CC(C)CCNC(=O)CSc1nc2c(c(=O)[nH]1)CCC2	.	.	.	-8.5	.
O=C(CCSc1nnc2scc(-c3ccccc3)n12)Nc1nc(-c2ccccc2)ns1	-7.3	-2.4	0.2	24.0*	46.2*	RORg counter=>40
O=C1CCCN1CCCNc1nc2c(S(=O)(=O)c3ccc(Br)cc3)nnn2c2ccccc12	-6.0	0.1	1.5	30.6*	5.9
CC(=O)c1sc(NC(=O)c2ccc(F)cc2)nc1-c1ccccc1	-14.7	0.6	4.0	17.9	.
CCOC(=O)Cc1csc(/N=C/c2c(O)n(-c3ccc(C)c(C)c3)c(=O)c3ccccc23)n1	-13.0	-2.6	-0.9	22.6*	5.4
CCCC[C@@H](CC)COC(=O)C(C#N)=C(c1ccccc1)c1ccccc1	.	.	.	-5.0	.
CCN1/C(=C/c2ccc3cc(C)cc(C)c3[n+]2CC)Sc2cc(C)ccc21	90.5*	.	-6.5	30.9*	37.4*	RORg counter=i
COc1ccc(-c2oc3ccc(-c4cc(OC)c(OC)c(OC)c4)cc3c2C(=O)c2ccc(OC)nc2)cc1	9.9	-0.2	1.0	22.4*	2.5
CCOC(=O)c1cc2c(nc1NC(=S)NCc1ccccc1)CCCC2	-3.1	8.0	-0.2	37.6*	22.9*
Cc1cc(C)cc(C(=O)OCCN(C)C2CN(Cc3cn(Cc4ccc([N+](=O)[O-])cc4)nn3)S(=O)(=O)C2)c1 (stereo not given)	.	.	.	-5.6	.
CN(Cc1ccccc1)S(=O)(=O)c1cccc(C(=O)OCc2cccc([N+](=O)[O-])c2)c1	.	.	.	1.4	.
Cc1cc(Br)c2nc(-c3cccc(Br)c3)c(Cc3cccc(Cl)c3)n2c1	.	.	6.1	18.1*	6.9
SMILES	NR2E3 ag-1	NR2E3 ag-2	PG9 Ab binder	NR1D1 modulator	NR1D1 mod conf	others
CCOc1cccc2sc(Nc3nc4ccc(NC(C)=O)cc4s3)nc12	-23.0	3.0	7.7	48.9*	16.0
O=C(Nc1nccs1)c1c(O)c2cccc3c2n(c1=O)CCC3	.	3.7	1.4	36.5*	29.7*
CCCCNc1nc2c(-c3ccccc3)nnn2c2ccccc12	-4.9	-0.1	0.1	50.2*	22.1*
Cc1ccccc1Cn1cc(CN2[C@@H](CC(C)C)COc3cc(Br)ccc3S2(=O)=O)nn1	.	.	.	1.4	.
OC[C@@H]1CN(Cc2ccccc2)C[C@H](n2cnc3c(NC4CC4)ncnc32)O1	16.5	.	3.4	-6.2	.
COc1ccc(-n2c(COc3ccc(Cl)cc3)nnc2SCC(=O)c2ccc(-c3ccccc3)cc2)cc1	.	.	.	22.5*	2.3
O=C(COc1nnnc2ccccc12)N1CCCc2ccccc21	9.7	3.5	0.2	-0.4	.
O=C(Cn1nc(-c2ccccc2)c2ccccc21)Oc1ccccc1	.	.	.	6.1	.
Brc1cnc2nc(SCc3nc4ccccc4[nH]3)[nH]c2c1	38.2	-2.7	-1.1	-3.2	.
CN(C)c1ccc(P(=O)(Nc2cccc(C(F)(F)F)c2)N2CCOCC2)c(NC(=O)c2cccs2)c1 (stereo not given)	2.5	3.6	0.9	32.5*	2.5
COc1ccc2[nH]c(C(=O)Nc3ccc(C)c(F)c3)cc2c1	-94.7	3.6	-0.3	48.8*	43.6*	RORg counter=1.48*
O=C(O)c1ccc(-c2ccc(/C=N/Nc3ccc([N+](=O)[O-])cc3)o2)cc1	-67.0	-0.1	-1.1	20.7*	18.2*
Cc1cccc(-c2nnn3c2nc(NCCc2ccc(S(N)(=O)=O)cc2)c2ccccc23)c1	-13.5	4.8	1.2	78.3*	56.2*	RORg counter=i
CCOc1cccc2cc(-c3cn4cc(C)ccc4n3)c(=O)oc12	-42.5	1.4	2.6	53.0*	24.5*
N=C1C(c2nc3ccccc3s2)=C(O)CN1C1CCCCC1	-32.1	0.6	-2.2	19.7*	10.5
COc1ccc(C(=O)c2c(-c3ccc(OC)cc3)oc3ccc(-c4cc(OC)c(OC)c(OC)c4)cc23)cc1	-27.1	-5.3	0.8	13.3	.
Cn1c(SCC(=O)Nc2cccc(F)c2)nnc1-c1cc2ccccc2o1	-15.0	-64.2	2.1	75.3*	102.3*	RORg counter=>40
COC(=O)[C@]12C[C@H](CC(=O)NCCC(C)C)C(=O)N(CCC3=CCCCC3)C1=C[C@H](C(C)(C)C)O[C@@H]2C	.	.	0.1	0.3	.
C#CCCN([C@@H](CC(C)C)C(=O)OC)S(=O)(=O)c1ccccc1Br	.	.	.	2.2	.
COC(=O)[C@]12C[C@H](CC(=O)NCc3ccccc3)C(=O)N(Cc3ccc(Cl)cc3Cl)C1=C[C@H](C1CCCC1)O[C@@H]2C	.	.	.	-0.1	.
C1COC(NC(C2CC2)C2CC2)=N1	9.1	1.1	-0.3	16.7*	-6.8
Cc1ccc(S(=O)(=O)c2nnn3c2nc(Nc2cccc(C)c2)c2ccccc23)cc1	1.1	-2.9	-0.1	28.5*	14.1
O=C1c2cnc3nc(SCc4cccc(Cl)c4)nn3c2CC2c3ccccc3CCN12 (stereo not given)	-18.4	-2.1	-2.4	33.5*	10.8
